From article PMC12086512 (Protein Science : A Publication of the Protein Society, 2025)

How the values were obtained:
p67^1 (residues 572–612) = assay: ELISA, binding to p67^1; design: species or system Theileria parva; conditions: 50 nM antibody
Procedure, shortened: (§1)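 Proteins coated overnight at 4°C in PBS: full-length C-His p67 (Expi293, Ni-NTA), p67 fragments (E. coli BL21(DE3), GST/6xHis fusion, glutathione resin, TEV cleavage where needed), ubiquitin or BSA. Fab detected with HRP anti-FLAG, IgG with HRP anti-Fc. Eight washes with PBS/0.25% Tween 20 between steps. TMB 2 min, stopped with 1.0 M phosphoric acid, A450 read.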

bovine serum albumin = assay: ELISA, negative control protein BSA; type: binding; conditions: serial dilutions of Fab
Procedure, shortened: as §1

T. parva sporozoites = assay: In vitro sporozoite neutralization assay with bovine PBMCs; type: cell-based, Theileria parva; conditions: exact values not determined due to incomplete fitting
ubiquitin = assay: ELISA, negative control protein ubiquitin; type: binding; conditions: serial dilutions of Fab
Procedure, shortened: as §1

full‐length p67 = assay: ELISA, binding to full-length p67; design: species or system Theileria parva; conditions: 50 nM antibody
Procedure, shortened: as §1

[1] = tested on: His‐p67C (p67 residues 572–651); assay: ELISA, binding to immobilized p67C; design: species or system Theileria parva; conditions: 50 nM antibody
Procedure, shortened: as §1

B1: Fab B11: phage-derived synthetic human Fab binding p67C, neutralizes T. parva sporozoites (antibody, V domains shown)
VH: EVQLVESGGGLVQPGGSLRLSCAASGFNISSSSIHWVRQAPGKGLEWVASISPYYSSTSYADSVKGRFTISADTSKNTAYLQMNSLRAEDTAVYYCARGPGYAMDYWGQGTLVTVSS
VL: DIQMTQSPSSLSASVGDRVTITCRASQSVSSAVAWYQQKPGKAPKLLIYSASSLYSGVPSRFSGSRSGTDFTLTISSLQPEDFATYYCQQYYYAPITFGQGTKVEIK
In the case of B1, the “Binding to p67^1” value (p67^1 (residues 572–612)) is reported as “bound”, the “Binding to control protein bovine serum albumin” value (bovine serum albumin) is reported as “no detectable binding” and the “Fold less neutralizing potency than IgGs B11 and 21.4” value (T. parva sporozoites) is reported as “roughly 10 fold”. The “Binding to control protein ubiquitin” value (ubiquitin) was “no detectable binding”, the “Binding to full-length p67” value (full‐length p67) was “bound” and the “Binding to p67C” value [1] was “bound”.
